Source: ChEMBL document CHEMBL1142421, “Synthesis and inhibitory activity of oligosaccharide thiazolines as a class of mechanism-based inhibitors for endo-beta-N-acetylglucosaminidases” (Bioorg Med Chem, 2008)
Activity calls are given as the source filed them. No cut-off for these calls is given here.

Experiments:
[1] = tested on: Mucor hiemalis; experiment: Inhibition of Mucor hiemalis endo-beta-N-acetylglucosaminidase upto 500 uM after 5 mins by HPAEC-PED method
Summary of the method: (§1)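 Man9GlcNAc2Asn (500 μM) as substrate in 50 mM phosphate buffer pH 6.5. Limited enzyme is incubated with or without serial dilutions of thiazoline at 30°C for 5 min. Reaction stopped by heating at 100°C for 3 min. Man9GlcNAc hydrolysis product quantified by HPAEC-PED.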

[2] = target: T1, Endo-beta-N-acetylglucosaminidase (Arthrobacter protophormiae) (UniProt Q9ZB22); experiment: Inhibition of Arthrobacter protophormiae endo-beta-N-acetylglucosaminidase upto 500 uM after 5 mins by HPAEC-PED method; conditions: Glutamicibacter protophormiae; summary of the method: as §1
T1 sequence (whole entry): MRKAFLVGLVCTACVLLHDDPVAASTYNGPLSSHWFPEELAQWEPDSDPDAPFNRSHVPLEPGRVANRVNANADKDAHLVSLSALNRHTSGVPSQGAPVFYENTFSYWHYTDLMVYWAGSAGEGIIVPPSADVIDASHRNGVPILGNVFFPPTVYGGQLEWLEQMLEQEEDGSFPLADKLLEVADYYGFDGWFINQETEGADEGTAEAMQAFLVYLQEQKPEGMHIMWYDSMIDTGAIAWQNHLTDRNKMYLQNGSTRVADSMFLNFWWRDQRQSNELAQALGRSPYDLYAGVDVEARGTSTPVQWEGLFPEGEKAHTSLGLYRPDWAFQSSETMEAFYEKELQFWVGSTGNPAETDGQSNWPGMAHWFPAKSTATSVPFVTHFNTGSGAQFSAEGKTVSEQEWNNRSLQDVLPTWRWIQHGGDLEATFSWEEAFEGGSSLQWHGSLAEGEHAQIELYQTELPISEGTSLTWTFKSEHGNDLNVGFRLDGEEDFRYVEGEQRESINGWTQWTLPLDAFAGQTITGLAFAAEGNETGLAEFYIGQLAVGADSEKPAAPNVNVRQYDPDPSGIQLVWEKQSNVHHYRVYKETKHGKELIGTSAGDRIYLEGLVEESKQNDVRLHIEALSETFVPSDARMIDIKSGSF

[3] = tested on: Flavobacterium sp.; experiment: Inhibition of Flavobacterium sp. endo-beta-N-acetylglucosaminidase at 100 uM after 5 mins by HPAEC-PED method
Summary of the method: (§2)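 Endo-Fsp assay uses Man5GlcNAc2Asn as substrate in 50 mM phosphate buffer pH 6.5. Limited enzyme is incubated with or without thiazoline at 30°C for 5 min, then heated at 100°C for 3 min to stop. Hydrolytic product quantified by HPAEC-PED.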

[4] = target: T2, Endo-beta-N-acetylglucosaminidase (Arthrobacter protophormiae, UniProt Q9ZB22); experiment: Inhibition of Arthrobacter protophormiae endo-beta-N-acetylglucosaminidase after 5 mins by HPAEC-PED method; design: species or system Glutamicibacter protophormiae; summary of the method: as §1
T2 sequence (Q9ZB22 whole entry): T1 sequence (whole entry)

[5] = Inhibition of Mucor hiemalis endo-beta-N-acetylglucosaminidase after 5 mins by HPAEC-PED method; summary of the method: as §1
[6] = tested on: Flavobacterium sp.; experiment: Inhibition of Flavobacterium sp. endo-beta-N-acetylglucosaminidase at 1uM after 5 mins by HPAEC-PED method; summary of the method: as §2
[7] = target: T3, Cytosolic endo-beta-N-acetylglucosaminidase (Homo sapiens, UniProt Q8NFI3); experiment: Inhibition of human endo-beta-N-acetylglucosaminidase expressed in Hek293 cells after 3 mins; type: cell-based
T3 sequence (Q8NFI3 whole entry): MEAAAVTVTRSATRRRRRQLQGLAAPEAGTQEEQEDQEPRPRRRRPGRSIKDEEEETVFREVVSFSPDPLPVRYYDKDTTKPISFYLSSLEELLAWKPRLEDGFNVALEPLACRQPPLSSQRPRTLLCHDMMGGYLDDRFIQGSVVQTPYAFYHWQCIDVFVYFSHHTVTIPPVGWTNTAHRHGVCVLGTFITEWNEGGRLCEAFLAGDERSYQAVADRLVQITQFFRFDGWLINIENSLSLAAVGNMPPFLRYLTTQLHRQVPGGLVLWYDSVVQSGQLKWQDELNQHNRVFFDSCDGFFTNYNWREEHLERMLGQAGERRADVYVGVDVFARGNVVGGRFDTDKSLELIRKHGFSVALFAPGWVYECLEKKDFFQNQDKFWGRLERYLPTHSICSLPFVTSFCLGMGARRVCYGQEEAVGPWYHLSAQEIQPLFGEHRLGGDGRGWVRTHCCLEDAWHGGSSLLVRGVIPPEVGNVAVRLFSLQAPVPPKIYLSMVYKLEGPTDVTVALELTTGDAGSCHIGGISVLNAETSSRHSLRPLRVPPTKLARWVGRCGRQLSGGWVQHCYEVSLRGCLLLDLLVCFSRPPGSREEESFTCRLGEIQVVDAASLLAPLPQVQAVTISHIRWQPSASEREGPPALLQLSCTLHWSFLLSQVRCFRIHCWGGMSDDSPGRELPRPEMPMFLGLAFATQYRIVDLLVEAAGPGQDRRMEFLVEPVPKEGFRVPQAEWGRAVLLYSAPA
Summary of the method: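 Enzyme source: HEK293 cells transfected with pcDNA-hENGase, extracted 48 h later in Hepes-KOH pH 7.0 with protease inhibitors. The 100,000 × g soluble fraction was assayed in 40 mM Mes-NaOH pH 6.1 with 1 μM Man9GlcNAc2-PA and inhibitor from 10 mM to 0.1 μM, 3 min at 37°C. Reaction stopped by boiling; product quantified by C18 HPLC.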

Activity [1]	Activity [2]	Activity [3]	IC50 [4] [µM]	IC50 [5] [µM]	inhibition [6] [%]	IC50 [7] [µM]	SMILES
inactive	inactive	–	–	–	–	–	CC1=N[C@@H]2[C@@H](O)[C@H](O)[C@@H](CO)O[C@H]2S1
–	–	inactive	38	80	–	–	CC1=N[C@@H]2[C@@H](O)[C@H](O[C@@H]3O[C@H](CO)[C@@H](O)[C@H](O)[C@@H]3O)[C@@H](CO)O[C@H]2S1
–	–	inactive	13	64	–	–	CC1=N[C@@H]2[C@@H](O)[C@H](O[C@@H]3O[C@H](CO[C@H]4O[C@H](CO)[C@@H](O)[C@H](O)[C@@H]4O)[C@@H](O)[C@H](O[C@@H]4O[C@H](CO)[C@@H](O)[C@H](O)[C@@H]4O)[C@@H]3O)[C@@H](CO)O[C@H]2S1
–	–	–	0.22	6	75	0.42	CC1=N[C@@H]2[C@@H](O)[C@H](O[C@@H]3O[C@H](CO[C@H]4O[C@H](CO[C@H]5O[C@H](CO[C@H]6O[C@H](CO)[C@@H](O)[C@H](O)[C@@H]6O)[C@@H](O)[C@H](O)[C@@H]5O)[C@@H](O)[C@H](O[C@@H]5O[C@H](CO)[C@@H](O)[C@H](O[C@@H]6O[C@H](CO)[C@@H](O)[C@H](O)[C@@H]6O)[C@@H]5O)[C@@H]4O)[C@@H](O)[C@H](O[C@@H]4O[C@H](CO)[C@@H](O)[C@H](O)[C@@H]4O[C@@H]4O[C@H](CO)[C@@H](O)[C@H](O)[C@@H]4O[C@@H]4O[C@H](CO)[C@@H](O)[C@H](O)[C@@H]4O)[C@@H]3O)[C@@H](CO)O[C@H]2S1
